Test results taken from ChEMBL document CHEMBL3044975, “Hybrid ubiquinone: novel inhibitor of mitochondrial complex I” (Biochim Biophys Acta, 2002).

Tests used:
[1] = target: T1, NADH-ubiquinone oxidoreductase chain 1 (Bos taurus, UniProt P03887); experiment: Inhibition of Bos taurus (bovine) mitochondrial complex 1 assessed as reduction in enzyme activity by NADH-DB oxidoreductase assay
[2] = target: T1, NADH-ubiquinone oxidoreductase chain 1; experiment: Inhibition of Bos taurus (bovine) mitochondrial complex 1 assessed as reduction in enzyme activity by NADH-DU oxidoreductase assay
Summary of the method: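 Bovine heart submitochondrial particles (SMP) at 30 µg protein/ml. 50 µM decyl ubiquinone is the acceptor. SMP are preincubated with the HU for 5 min, then 50 µM NADH is added. NADH oxidation is read at 340 nm, 30 °C. IC50 from two independent experiments.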

T1 sequence (P03887 whole entry): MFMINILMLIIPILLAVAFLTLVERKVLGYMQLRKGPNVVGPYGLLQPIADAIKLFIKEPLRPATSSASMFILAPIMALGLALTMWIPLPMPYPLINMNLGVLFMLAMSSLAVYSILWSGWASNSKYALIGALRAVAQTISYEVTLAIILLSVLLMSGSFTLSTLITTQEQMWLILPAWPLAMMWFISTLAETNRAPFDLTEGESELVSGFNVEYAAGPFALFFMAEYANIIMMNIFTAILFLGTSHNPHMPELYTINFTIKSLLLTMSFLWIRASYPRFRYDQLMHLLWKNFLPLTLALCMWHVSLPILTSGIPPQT

| Structure (SMILES) | IC50 [1] | IC50 [2] |
| --- | --- | --- |
| CCCCCCCCCCC(=O)N(C)CC1=C(C)C(=O)C(OC)=C(OC)C1=O | 11800 nM | 6200 nM |
| COC1=C(OC)C(=O)C(CCN(C)C(=O)c2ccc(Oc3ccc(C(C)(C)C)cc3)cc2)=C(C)C1=O | 470 nM | 760 nM |
| C/C=C(\C)[C@H](O)[C@H](C)/C=C(C)/C=C/C/C(C)=C/Cc1nc(OC)c(OC)c(O)c1C [PIERICIDIN A] | 3 nM | – |
| COC1=C(OC)C(=O)C(CNC(=O)c2ccc(Oc3ccc(C(C)(C)C)cc3)cc2)=C(C)C1=O | 340 nM | 530 nM |
| COC1=C(OC)C(=O)C(CC(=O)N(C)c2ccc(Oc3ccc(C(C)(C)C)cc3)cc2)=C(C)C1=O | 1800 nM | 2000 nM |
| CN(C)C(=O)c1ccc(Oc2ccc(C(C)(C)C)cc2)cc1 | 650 nM | – |
| COC1=C(OC)C(=O)C(CN(C)C(=O)c2ccc(Oc3ccc(C(C)(C)C)cc3)cc2)=C(C)C1=O | 77 nM | 88 nM |
| CCN(CC1=C(C)C(=O)C(OC)=C(OC)C1=O)C(=O)c1ccc(Oc2ccc(C(C)(C)C)cc2)cc1 | 370 nM | 630 nM |
| COC1=C(OC)C(=O)C(CCCCCCN(C)C(=O)c2ccc(Oc3ccc(C(C)(C)C)cc3)cc2)=C(C)C1=O | 1100 nM | 610 nM |
| CCCCc1ccc(Oc2ccc(C(=O)N(C)CC3=C(C)C(=O)C(OC)=C(OC)C3=O)cc2)cc1 | 970 nM | 840 nM |
